Data from ChEMBL document CHEMBL2150909, “Imidazo[1,2-a]pyridines: orally active positive allosteric modulators of the metabotropic glutamate 2 receptor” (J Med Chem, 2012).

How the values were obtained:
[1] = molecular target: T1, Metabotropic glutamate receptor 2 (Homo sapiens, UniProt Q14416); test: Agonist activity at human mGlu 2 expressed in CHO cells assessed as [35S]GTPgammaS binding by liquid scintillation analysis; type: functional, cell-based
Procedure, shortened: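 Membranes from butyrate-stimulated (5 mM, 24 h) CHO cells expressing human mGlu2. Preincubated 30 min at 30 °C in HEPES pH 7.4 with NaCl, MgCl2, 50 μM GDP and saponin; modulator 0.3 nM–50 μM, no added glutamate. [35S]GTPγS 0.1 nM final, 30 min at 30 °C, filtered, scintillation counted. Nonspecific binding defined with cold GTP; 11 concentrations in duplicate, ≥3 curves.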
Target sequence in this assay (Q14416 whole entry): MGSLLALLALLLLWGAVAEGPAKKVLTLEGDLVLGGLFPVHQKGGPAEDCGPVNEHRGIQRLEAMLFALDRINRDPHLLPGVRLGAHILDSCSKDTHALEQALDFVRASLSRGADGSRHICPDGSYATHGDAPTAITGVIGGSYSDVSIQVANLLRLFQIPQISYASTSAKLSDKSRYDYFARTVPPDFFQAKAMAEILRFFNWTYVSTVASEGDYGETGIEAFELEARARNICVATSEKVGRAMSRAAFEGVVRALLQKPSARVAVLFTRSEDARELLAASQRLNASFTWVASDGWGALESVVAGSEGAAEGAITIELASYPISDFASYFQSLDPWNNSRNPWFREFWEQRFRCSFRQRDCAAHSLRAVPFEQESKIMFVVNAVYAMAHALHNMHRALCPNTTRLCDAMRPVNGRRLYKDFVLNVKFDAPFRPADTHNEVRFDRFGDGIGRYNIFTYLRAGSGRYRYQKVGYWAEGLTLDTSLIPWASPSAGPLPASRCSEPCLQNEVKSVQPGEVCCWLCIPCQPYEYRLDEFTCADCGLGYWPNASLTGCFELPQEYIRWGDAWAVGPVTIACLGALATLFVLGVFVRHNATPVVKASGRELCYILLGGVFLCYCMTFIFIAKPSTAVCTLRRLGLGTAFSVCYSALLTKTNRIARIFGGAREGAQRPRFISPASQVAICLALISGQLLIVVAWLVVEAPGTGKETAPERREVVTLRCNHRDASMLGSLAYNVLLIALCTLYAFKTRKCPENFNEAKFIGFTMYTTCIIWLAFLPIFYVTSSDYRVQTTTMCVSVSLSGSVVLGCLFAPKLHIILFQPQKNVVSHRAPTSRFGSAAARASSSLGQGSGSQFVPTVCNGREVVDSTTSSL

[2] = Metabolic stability of human liver microsomes assessed as compound metabolized at 5 uM after 15 mins; type: ADME, Microsome; settings: read-out: Drug metabolism
Procedure, shortened: (§1)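 Test compound at 5 μM incubated 15 min with rat or human liver microsomes; read-out is percent of compound metabolized.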

[3] = molecular target: T1, Metabotropic glutamate receptor 2; test: Agonist activity at human mGlu 2 expressed in CHO cells by PAM assay relative to glutamate; type: functional, cell-based
Procedure, shortened: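 The assay measured [35S]GTPγS binding to membranes from CHO cells expressing human mGluR2. Cells were butyrate-stimulated (5 mM, 24 h) before membranes were prepared. Membranes were preincubated for 30 min at 30 °C in HEPES pH 7.4 buffer (NaCl, MgCl2, 50 μM GDP) with compound (0.3 nM–50 μM, 11 concentrations) plus EC25 glutamate. [35S]GTPγS (0.1 nM final) was then added for 30 min at 30 °C. Bound label was collected by filtration and counted. Runs were done at least in triplicate with duplicate points, and a four-parameter logistic fit gave the values.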
Target sequence in this assay (Q14416 19-872 limits assumed): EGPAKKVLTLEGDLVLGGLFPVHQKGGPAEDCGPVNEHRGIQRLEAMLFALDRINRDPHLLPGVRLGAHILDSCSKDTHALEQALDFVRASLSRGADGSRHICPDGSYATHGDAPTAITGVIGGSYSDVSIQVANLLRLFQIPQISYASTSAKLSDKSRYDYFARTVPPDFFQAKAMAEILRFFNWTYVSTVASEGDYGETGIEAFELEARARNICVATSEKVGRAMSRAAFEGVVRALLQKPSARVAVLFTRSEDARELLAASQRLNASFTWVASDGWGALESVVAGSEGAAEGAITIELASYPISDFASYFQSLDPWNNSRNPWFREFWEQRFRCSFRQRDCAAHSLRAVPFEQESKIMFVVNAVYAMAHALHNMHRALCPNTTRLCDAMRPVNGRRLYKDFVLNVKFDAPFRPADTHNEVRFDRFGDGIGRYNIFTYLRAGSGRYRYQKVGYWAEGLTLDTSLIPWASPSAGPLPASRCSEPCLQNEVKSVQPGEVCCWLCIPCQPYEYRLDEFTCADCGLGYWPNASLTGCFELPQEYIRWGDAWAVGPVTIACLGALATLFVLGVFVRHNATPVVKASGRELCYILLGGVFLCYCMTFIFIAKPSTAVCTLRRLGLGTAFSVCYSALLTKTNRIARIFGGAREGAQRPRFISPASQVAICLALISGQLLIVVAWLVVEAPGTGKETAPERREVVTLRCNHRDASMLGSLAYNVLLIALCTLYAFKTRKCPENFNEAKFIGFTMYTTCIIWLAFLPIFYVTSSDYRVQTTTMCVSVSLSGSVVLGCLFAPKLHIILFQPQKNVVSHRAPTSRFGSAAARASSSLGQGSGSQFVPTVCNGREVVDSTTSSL

[4] = Cmax in Sprague-Dawley rat at 10 mg/kg, po and 2.5 mg/kg, iv; type: ADME, organism-based; settings: in vivo
Procedure, shortened: (§2)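 Rat PK: compounds formulated in 20% HP-β-CD at pH 4 and given orally and intravenously. Values are geometric means of at least two runs ± SEM.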

[5] = Oral bioavailability in Sprague-Dawley rat at 10 mg/kg; type: ADME, organism-based; settings: in vivo
Procedure, shortened: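 Male Sprague-Dawley rats given 10 mg/kg orally and/or 1.25 mg/kg intravenously; compound formulated in 20% HP-β-CD at pH 4. Cmax, tmax, AUC0−inf, t1/2, clearance and oral bioavailability F derived from plasma levels; geometric mean of at least two runs ± SEM.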

[6] = Drug uptake in SPF Swiss mouse brain at 10 mg/kg, sc after 1 hr; type: ADME, organism-based; design: dose 10 mg/kg, route subcutaneous; settings: read-out: Drug uptake
Procedure, shortened: (§3)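 Male Swiss SPF mice dosed subcutaneously at 10 mg/kg in 20% HP-β-CD, pH 4. Brain levels measured in ng/g and plasma levels in ng/mL at the stated time, with brain/plasma ratio; geometric mean of at least two runs ± SEM.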

[7] = Ratio of drug level in brain to plasma of SPF Swiss mouse at 10 mg/kg, sc after 2 hrs; type: ADME, organism-based; design: dose 10 mg/kg, route subcutaneous; settings: read-out: BPR
Procedure, shortened: (§4)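 Male Swiss SPF mice, single subcutaneous dose of 10 mg/kg in 20% HP-β-CD at pH 4. Brain levels (ng/g) and plasma levels (ng/mL) measured at the stated time after dosing; brain-to-plasma ratio taken from these. Geometric mean of at least two runs ± SEM.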

[8] = Drug uptake in SPF Swiss mouse brain at 10 mg/kg, sc after 2 hrs; type: ADME, organism-based; design: dose 10 mg/kg, route subcutaneous; settings: read-out: Drug uptake; procedure, shortened: as §3
[9] = Clearance in Sprague-Dawley rat at 10 mg/kg, po and 2.5 mg/kg, iv; type: ADME, organism-based; settings: in vivo
[10] = Ratio of drug level in brain to plasma of SPF Swiss mouse at 10 mg/kg, sc after 1 hr; type: ADME, organism-based; design: dose 10 mg/kg, route subcutaneous; settings: read-out: BPR; procedure, shortened: as §4
[11] = Plasma concentration in SPF Swiss mouse at 10 mg/kg, sc after 1 hr; type: ADME, organism-based; design: dose 10 mg/kg, route subcutaneous; procedure, shortened: as §3
[12] = Half life in Sprague-Dawley rat at 10 mg/kg, po and 2.5 mg/kg, iv; type: ADME, organism-based; settings: in vivo; procedure, shortened: as §2
[13] = Tmax in Sprague-Dawley rat at 10 mg/kg, po and 2.5 mg/kg, iv; type: ADME, organism-based; settings: in vivo; procedure, shortened: as §2
[14] = Metabolic stability of Sprague-Dawley rat liver microsomes assessed as compound metabolized at 5 uM after 15 mins; type: ADME, Microsome; settings: read-out: Drug metabolism; procedure, shortened: as §1
[15] = AUC (0 to infinity) in Sprague-Dawley rat at 10 mg/kg, po and 2.5 mg/kg, iv; type: ADME, organism-based; settings: plasma; procedure, shortened: as §2
[16] = Plasma concentration in SPF Swiss mouse at 10 mg/kg, sc after 2 hrs; type: ADME, organism-based; design: dose 10 mg/kg, route subcutaneous; procedure, shortened: as §3

| SMILES | EC50 [1] [nM] | metabolised at 0.25 h, 5 µM [2] [%] | Emax [3] [%] | metabolised at 0.25 h, 5 µM [14] [%] | further results |
| --- | --- | --- | --- | --- | --- |
| N#Cc1c(-c2ccc3c(ccn3C3CCOCC3)c2)ccn2c(CC(F)(F)F)cnc12 | 501 | 23 | 442 | 28 | Cmax [4]: 216 ng/mL; bioavailability [5]: 15%; concentration at 1 h [6]: 704 ng/g; Kp at 2 h [7]: 0.5; concentration at 2 h [8]: 50 ng/g; clearance [9]: 83.3 mL/min/kg; Kp at 1 h [10]: 0.8; concentration at 1 h [11]: 932 ng/mL; half-life [12]: 55.2 min; Tmax [13]: 30 min; AUC(0-inf) [15]: 281 ng·h/mL; concentration at 2 h [16]: 95 ng/mL |
| FC(F)(F)Cc1cnc2c(Cl)c(-c3cc(Cl)c4c(ccn4CC4CC4)c3)ccn12 |  | 1 | 193 | 70 |  |
| Cn1ccc2cc(-c3ccn4c(CC(F)(F)F)cnc4c3C#N)cc(Cl)c21 | 120 | 51 | 184 | 62 |  |
| N#Cc1c(-c2cc(Cl)c3c(ccn3CC3CC3)c2)ccn2c(CC(F)(F)F)cnc12 |  | 19 | 200 | 74 |  |
| N#Cc1c(-c2ccc3c(ccn3CC3CC3)c2)ccn2c(CC(F)(F)F)cnc12 | 190 | 24 | 230 | 40 |  |

Now from value to compound, other results behind:

| EC50 [1] [nM] | metabolised at 0.25 h, 5 µM [2] [%] | Emax [3] [%] | metabolised at 0.25 h, 5 µM [14] [%] | SMILES | further results |
| --- | --- | --- | --- | --- | --- |
|  |  | 167 |  | N#Cc1c(-c2ccc(N3CCOCC3)c(Cl)c2)ccn2c(CC(F)(F)F)cnc12 |  |
|  | 21 | 307 | 36 | N#Cc1c(-c2ccc(NC3CCOCC3)c(Cl)c2)ccn2c(CC(F)(F)F)cnc12 |  |
